Data: ChEMBL document CHEMBL3877303 (J Med Chem, 2017)
Active and inactive are the calls of the source. The calls are words filed in the database; no cut-off is given here.

What was measured:
[1] = biological target: Tyrosine-protein kinase Lck (Homo sapiens, UniProt P06239); experiment: Inhibition of recombinant C-terminal His-tagged human LCK cytoplasmic domain expressed in baculovirus expression system measured after 1 hr by FRET based Z'Lyte assay
Summary of the method: (§1)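 Z'-LYTE FRET biochemical kinase assay run by Invitrogen on selected kinases identified from binding profiling; IC50 from dose-response.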

[2] = biological target: Platelet-derived growth factor receptor beta (Homo sapiens, UniProt P09619); experiment: Inhibition of recombinant His-tagged human PDGFR-beta cytoplasmic domain (558 to 1106 residues) expressed in baculovirus expression system measured after 1 hr by FRET based Z'Lyte assay; summary of the method: as §1
[3] = system: Mast/stem cell growth factor receptor Kit (Homo sapiens), P10721 [V559D,V654A]; experiment: Inhibition of Tel-fused c-KIT V559D/V654A double mutant (unknown origin) expressed in BAF3 cells assessed as growth inhibition measured after 72 hrs by CellTiter-Glo or CCK8 assay; assay type: cell-based
Summary of the method: (§2)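 BaF3 lines were made by retroviral transduction with kinase-fusion MSCV vectors packaged in HEK293T cells. Cells were selected with puromycin for 48 h, then selected again without IL-3 so growth depends on the introduced kinase. […] They were seeded at 1 to 2.5×10^4 cells/mL with compound dilutions and incubated 72 h. Viability was read by CellTiter-Glo luminescence or CCK-8 absorbance (450/655 nm), normalized to DMSO control; GI50 was curve-fitted from triplicate tests.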

[4] = system: Mast/stem cell growth factor receptor Kit (Homo sapiens), P10721 [N822K]; experiment: Inhibition of Tel-fused c-KIT N822K mutant (unknown origin) expressed in BAF3 cells assessed as growth inhibition measured after 72 hrs by CellTiter-Glo or CCK8 assay; assay type: cell-based; summary of the method: as §2
[5] = biological target: BCR/ABL p210 fusion protein (Homo sapiens, UniProt A1Z199); experiment: Inhibition of BCR/ABL p210 fusion protein mediated signaling pathways assessed as reduction in Stat5 phosphorylation at Y694 in human KU812 cells at 0.01 to 3 uM measured after 2 hrs by immunoblotting; assay type: cell-based
Summary of the method: (§3)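 After an ice-cold PBS wash, cells were lysed in RIPA buffer (50 mM Tris pH 8.0) with protease and phosphatase inhibitors, and protein was quantified by BCA. Lysates were run on SDS-PAGE, transferred to PVDF and blocked in 5% milk/TBST. Phospho- and total proteins were probed by immunoblot with ECL detection; β-actin served as loading control.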

[6] = biological target: T1, Mast/stem cell growth factor receptor Kit (Homo sapiens, UniProt P10721); experiment: Inhibition of c-KIT autophosphorylation at Y703 in human GIST882 cells at 0.01 to 3 uM measured after 2 hrs by immunoblotting; assay type: cell-based; summary of the method: as §3
GISTT1 [7] = experiment: Induction of apoptosis in human GISTT1 cells assessed as increase in cleaved caspase-3 level at 0.1 to 3 uM by Western blot analysis; assay type: functional, cell-based
Summary of the method: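 Cells were treated with DMSO or serially diluted compound for the indicated periods. They were washed in ice-cold PBS and lysed in RIPA buffer with protease/phosphatase inhibitors, and protein was quantified by BCA. Lysates were resolved by SDS-PAGE, transferred to PVDF and blocked in 5% milk/TBST. Blots were probed for PARP and caspase-3, with β-actin as loading control, and detected by ECL.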

[8] = Tmax in Sprague-Dawley rat at 10 mg/kg, po; assay type: ADME, organism-based; conditions: in vivo
Summary of the method: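 Male Sprague-Dawley rats, 6-8 weeks old, fasted overnight, dosed iv or po. Jugular vein blood (~0.2 mL, heparin) sampled at 1 min to 8 h (iv) or 5 min to 24 h (po). Plasma separated by centrifugation at 2-8 °C and stored at -80 °C before analysis.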

[9] = biological target: T1, Mast/stem cell growth factor receptor Kit; conditions: BaF3
GISTT1 [10] = experiment: Anticancer activity against human GISTT1 cells xenografted in nu/nu mouse assessed as tumor growth inhibition administered daily via oral gavage measured 21 days post compound treatment
[11] = biological target: T2, Discoidin domain-containing receptor 2 (Homo sapiens) (UniProt Q16832); experiment: Inhibition of recombinant His-tagged human DDR2 cytoplasmic domain expressed in baculovirus expression system assessed as residual activity at 1 uM by KINOMEscan binding assay relative to control
T2 sequence (whole entry): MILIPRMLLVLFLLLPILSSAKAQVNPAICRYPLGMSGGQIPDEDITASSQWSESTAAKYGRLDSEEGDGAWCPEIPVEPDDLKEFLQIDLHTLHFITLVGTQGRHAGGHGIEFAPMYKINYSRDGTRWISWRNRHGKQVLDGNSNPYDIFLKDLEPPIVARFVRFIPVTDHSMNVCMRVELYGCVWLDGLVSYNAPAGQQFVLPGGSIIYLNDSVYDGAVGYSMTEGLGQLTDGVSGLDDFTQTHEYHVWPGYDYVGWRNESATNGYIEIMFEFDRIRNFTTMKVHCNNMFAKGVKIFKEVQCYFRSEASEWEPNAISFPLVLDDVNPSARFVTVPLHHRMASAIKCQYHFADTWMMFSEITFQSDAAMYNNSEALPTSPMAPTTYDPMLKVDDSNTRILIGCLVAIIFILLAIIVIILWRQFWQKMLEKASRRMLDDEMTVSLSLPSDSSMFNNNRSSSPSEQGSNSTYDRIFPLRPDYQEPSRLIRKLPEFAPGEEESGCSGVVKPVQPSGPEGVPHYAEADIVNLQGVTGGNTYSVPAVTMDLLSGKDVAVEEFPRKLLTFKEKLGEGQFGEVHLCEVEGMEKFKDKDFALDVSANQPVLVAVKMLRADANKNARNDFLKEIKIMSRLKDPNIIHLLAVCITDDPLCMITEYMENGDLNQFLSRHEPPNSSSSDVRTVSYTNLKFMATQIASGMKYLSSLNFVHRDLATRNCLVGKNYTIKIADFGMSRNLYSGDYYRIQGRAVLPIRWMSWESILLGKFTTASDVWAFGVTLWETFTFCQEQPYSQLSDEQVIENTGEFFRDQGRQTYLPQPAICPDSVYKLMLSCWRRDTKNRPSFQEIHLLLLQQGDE

[12] = Anticancer activity against human GISTT1 cells xenografted in nu/nu mouse assessed as tumor weight at 25 mg/kg, po administered daily via oral gavage measured 21 days post compound treatment (reference value: 2.86 g)
[13] = Cell cycle arrest in human K562 cells assessed as accumulation at G0/G1 phase at 1 uM after 24 hrs by propidium iodide/RNase staining based flow cytometry; assay type: functional
Summary of the method: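 Cells were exposed to serially diluted compound, then fixed in cold 70% ethanol overnight at -20 °C. They were stained with PI/RNase buffer for DNA-content cell-cycle analysis.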

[14] = biological target: T1, Mast/stem cell growth factor receptor Kit; conditions: 1 uM
[15] = biological target: T1, Mast/stem cell growth factor receptor Kit; conditions: 1 uM; remark: listed apart in the source

T1 sequence (P10721 whole entry): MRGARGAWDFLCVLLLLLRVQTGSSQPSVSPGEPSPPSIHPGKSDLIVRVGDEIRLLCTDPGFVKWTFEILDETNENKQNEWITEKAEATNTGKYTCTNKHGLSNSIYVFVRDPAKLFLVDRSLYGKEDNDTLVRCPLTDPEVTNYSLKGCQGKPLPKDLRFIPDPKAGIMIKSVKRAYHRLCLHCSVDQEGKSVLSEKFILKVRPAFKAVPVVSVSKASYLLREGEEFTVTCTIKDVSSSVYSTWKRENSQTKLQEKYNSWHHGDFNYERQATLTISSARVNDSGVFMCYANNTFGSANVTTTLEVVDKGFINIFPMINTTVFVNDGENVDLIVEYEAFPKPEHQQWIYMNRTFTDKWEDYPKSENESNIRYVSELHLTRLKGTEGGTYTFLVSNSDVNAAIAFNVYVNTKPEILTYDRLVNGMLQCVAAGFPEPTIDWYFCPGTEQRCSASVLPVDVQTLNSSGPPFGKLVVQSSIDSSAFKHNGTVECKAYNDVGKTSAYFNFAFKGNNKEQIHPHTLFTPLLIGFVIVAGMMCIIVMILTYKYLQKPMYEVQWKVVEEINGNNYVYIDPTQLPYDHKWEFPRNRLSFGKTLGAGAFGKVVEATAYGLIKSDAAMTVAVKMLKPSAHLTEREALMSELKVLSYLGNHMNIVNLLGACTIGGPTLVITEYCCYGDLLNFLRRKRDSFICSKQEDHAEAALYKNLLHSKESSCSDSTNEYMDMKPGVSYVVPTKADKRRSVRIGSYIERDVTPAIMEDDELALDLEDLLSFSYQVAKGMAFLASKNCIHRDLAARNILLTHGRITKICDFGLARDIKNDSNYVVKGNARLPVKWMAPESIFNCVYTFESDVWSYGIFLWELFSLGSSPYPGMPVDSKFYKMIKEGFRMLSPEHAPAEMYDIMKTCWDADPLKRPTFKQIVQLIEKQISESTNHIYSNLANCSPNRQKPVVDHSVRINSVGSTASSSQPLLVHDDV
Mast/stem cell growth factor receptor Kit (Homo sapiens), P10721 [V559D,V654A], sequence (P10721 whole entry V559D/V654A, the tested form may be a part): as the sequence (P10721 whole entry) above, with V559D, V654A counted along it
Mast/stem cell growth factor receptor Kit (Homo sapiens), P10721 [N822K], sequence (P10721 whole entry N822K, the tested form may be a part): as the sequence (P10721 whole entry) above, with N822K counted along it
Platelet-derived growth factor receptor beta, sequence (P09619 whole entry, the tested form may be a part): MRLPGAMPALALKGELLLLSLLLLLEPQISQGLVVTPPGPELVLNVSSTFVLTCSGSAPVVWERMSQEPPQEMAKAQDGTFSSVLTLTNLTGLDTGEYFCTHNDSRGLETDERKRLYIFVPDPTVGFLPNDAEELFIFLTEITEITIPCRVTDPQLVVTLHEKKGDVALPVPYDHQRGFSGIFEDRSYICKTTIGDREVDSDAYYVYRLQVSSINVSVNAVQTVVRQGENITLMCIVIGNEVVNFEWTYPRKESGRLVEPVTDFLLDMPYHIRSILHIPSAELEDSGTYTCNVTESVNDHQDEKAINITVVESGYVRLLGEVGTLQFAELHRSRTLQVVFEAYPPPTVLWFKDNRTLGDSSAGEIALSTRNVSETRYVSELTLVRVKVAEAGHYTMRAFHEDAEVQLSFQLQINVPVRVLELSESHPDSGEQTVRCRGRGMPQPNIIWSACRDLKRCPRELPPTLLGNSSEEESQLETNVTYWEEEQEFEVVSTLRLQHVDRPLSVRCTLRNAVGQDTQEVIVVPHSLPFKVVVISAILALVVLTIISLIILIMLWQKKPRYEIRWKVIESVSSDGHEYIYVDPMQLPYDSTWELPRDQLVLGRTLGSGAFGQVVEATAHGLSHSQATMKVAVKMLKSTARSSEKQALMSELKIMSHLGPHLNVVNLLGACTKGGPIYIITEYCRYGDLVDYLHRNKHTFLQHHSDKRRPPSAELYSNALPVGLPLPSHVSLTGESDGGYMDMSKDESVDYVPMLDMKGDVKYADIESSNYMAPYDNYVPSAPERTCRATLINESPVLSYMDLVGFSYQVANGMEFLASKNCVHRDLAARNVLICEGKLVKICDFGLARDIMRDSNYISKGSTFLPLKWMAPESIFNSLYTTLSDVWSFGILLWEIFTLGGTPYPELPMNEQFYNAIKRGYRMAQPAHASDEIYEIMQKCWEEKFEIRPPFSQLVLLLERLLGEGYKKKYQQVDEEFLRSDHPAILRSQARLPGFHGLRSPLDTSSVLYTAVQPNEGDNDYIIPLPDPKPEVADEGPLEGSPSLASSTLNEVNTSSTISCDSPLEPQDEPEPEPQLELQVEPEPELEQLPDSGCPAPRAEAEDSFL
Tyrosine-protein kinase Lck, sequence (P06239 whole entry, the tested form may be a part): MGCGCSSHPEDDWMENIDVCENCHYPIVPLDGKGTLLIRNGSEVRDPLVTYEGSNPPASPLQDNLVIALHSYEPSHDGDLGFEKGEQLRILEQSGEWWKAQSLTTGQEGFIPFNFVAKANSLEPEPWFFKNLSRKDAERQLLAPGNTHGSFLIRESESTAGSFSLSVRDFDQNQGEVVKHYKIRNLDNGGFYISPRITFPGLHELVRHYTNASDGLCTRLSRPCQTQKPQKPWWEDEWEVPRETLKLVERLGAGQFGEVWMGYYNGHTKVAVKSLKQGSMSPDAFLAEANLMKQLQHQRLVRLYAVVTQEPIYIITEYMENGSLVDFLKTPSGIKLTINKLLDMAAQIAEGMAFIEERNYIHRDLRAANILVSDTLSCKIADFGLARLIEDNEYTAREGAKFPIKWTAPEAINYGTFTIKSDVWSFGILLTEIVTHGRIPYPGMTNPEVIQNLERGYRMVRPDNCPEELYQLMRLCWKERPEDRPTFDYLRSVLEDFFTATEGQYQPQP
BCR/ABL p210 fusion protein, sequence (A1Z199 1-97): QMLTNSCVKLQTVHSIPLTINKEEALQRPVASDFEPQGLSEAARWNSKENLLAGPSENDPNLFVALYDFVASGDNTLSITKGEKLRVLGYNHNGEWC

| IC50 [1] | IC50 [2] | GI50 [3] | GI50 [4] | inhibition [5] | inhibition [6] | Tmax [8] | GI50 [9] | Activity [11] | inhibition [14] | inhibition [15] | Compound | Activity (GISTT1 [7]) | TGI (GISTT1 [10]) | Activity [12] | Activity [13] |
| --- | --- | --- | --- | --- | --- | --- | --- | --- | --- | --- | --- | --- | --- | --- | --- |
| 12 nM | 80 nM | 2870 nM | 124 nM | Active | Active | 6 h | 149 nM | 0.65% | – | – | Cc1ccc(C(=O)N2CCC(Oc3cc(NC(=O)c4ccc(CN5CCN(C)CC5)c(C(F)(F)F)c4)ccc3C)CC2)cn1 | Active | Dose-dependent effect | 2.2 g | – |
| – | – | – | – | – | – | – | – | – | Active | Active | Cc1ccc(NC(=O)c2ccc(CN3CCN(C)CC3)cc2)cc1Nc1nccc(-c2cccnc2)n1 [IMATINIB] | – | – | – | Active |
